Reference: ChEMBL document CHEMBL1123661, “Structural alterations that differentially affect the mutagenic and antitrichomonal activities of 5-nitroimidazoles” (J Med Chem, 1987)
Values after ≈ are worked out from the molar mass of the structure shown.

Columns and labels:
[1] = test system: Tritrichomonas suis; assay: In vitro anti-trichomonal activity against Trichomonas foetus-Ortho strain-2.; format: functional; settings: read-out: ED50 (the source's name)
How it was run: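 Trichomonas foetus Ortho strain 2 was grown in Diamond's medium with gentamycin (24 μg/mL) and 10% calf serum. 2×10^6 trichomonads were added to 1.8 mL medium. Compound was given in water or Me₂SO (final ≤1%, with solvent controls) over a range bracketing the EC₅₀. Motile survivors were counted after 24 h at 37 °C. The value is the mean of two or three determinations.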

[2] = Safety index.; format: toxicity; settings: read-out: Safety index
How it was run: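 Index derived as [(ED₅₀ of reference × mutagenicity of reference)]/(ED₅₀ × mutagenicity), using the antitrichomonal ED₅₀ and the TA100 mutagenicity (relative to reference) measured here.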

[3] = test system: Salmonella typhimurium TA100; assay: The Mutagenicity in Salmonella typhimurium TA100 relative to Ronidazole.
[4] = test system: Salmonella typhimurium TA100; assay: The Mutagenicity was determined in Salmonella typhimurium TA100 relative to compound 20; ND means not detectable

EC50 [1] [µg/mL]	Compound	selectivity ratio [2]	Mutagenicity [3] [%]	Mutagenicity [4]
2.8 (≈ 12.3 µM)	CC(=O)OCCc1nc(C)n(C)c1[N+](=O)[O-]	14	1	–
1.6 (≈ 10.2 µM)	Cn1c([N+](=O)[O-])cnc1CO	1.6	16	–
11 (≈ 40.8 µM)	Cc1nc(CCOC(=O)C(C)(C)C)c([N+](=O)[O-])n1C	1.4	2.6	–
20 (≈ 99.4 µM)	Cn1c(CO)nc(CCO)c1[N+](=O)[O-]	2	1	–
2 (≈ 10.8 µM)	Cc1nc(CCO)c([N+](=O)[O-])n1C	71	0.28	–
–	Cn1c([N+](=O)[O-])cnc1CCO	–	19	–
7.7 (≈ 29 µM)	Cn1c(-c2ccc(F)cc2)nc(CCO)c1[N+](=O)[O-]	0.65	8	–
10 (≈ 42.5 µM)	Cc1nc(-c2ccc(F)cc2)n(C)c1[N+](=O)[O-]	0.27	15	–
21.5 (≈ 116 µM)	Cc1nc(C)n(CCO)c1[N+](=O)[O-]	6.2	0.3	–
1.35 (≈ 3.7 µM)	COc1cc(C(=O)OCCn2c([N+](=O)[O-])cnc2C)cc(OC)c1OC	2.5	12	–
0.4 (≈ 2 µM)	Cn1c([N+](=O)[O-])cnc1COC(N)=O [RONIDAZOLE]	1	100	–
3.6 (≈ 24.8 µM)	Cn1cnc(F)c1[N+](=O)[O-]	0.7	16	–
2.35 (≈ 5.4 µM)	CC(=O)Oc1cc(C(=O)OCc2ncc([N+](=O)[O-])n2C)cc(OC(C)=O)c1OC(C)=O	0.6	26	–
0.75 (≈ 3.41 µM)	Cc1nc(Br)c([N+](=O)[O-])n1C	0.65	8	–
6.6 (≈ 14.7 µM)	CC(=O)Oc1cc(C(=O)OCCn2c([N+](=O)[O-])cnc2C)cc(OC(C)=O)c1OC(C)=O	26	0.23	–
3.9 (≈ 7.37 µM)	CC(=O)Oc1cc(C(=O)OCCn2c([N+](=O)[O-])cnc2-c2ccc(F)cc2)cc(OC(C)=O)c1OC(C)=O	0.6	17	–
1 (≈ 4.67 µM)	Cc1nc(COC(N)=O)n(C)c1[N+](=O)[O-]	20	2	–
0.3 (≈ 2.13 µM)	Cc1ncc([N+](=O)[O-])n1C [DIMETRIDAZOLE]	8.9	15	–
–	Cc1nc(CCO)n(C)c1[N+](=O)[O-]	–	0.8	–
32 (≈ 206 µM)	Cc1nc(C)n(C)c1[N+](=O)[O-]	3.1	0.4	–
0.25 (≈ 1.13 µM)	Cn1c([N+](=O)[O-])cnc1-c1ccc(F)cc1	0.53	300	–
14.5 (≈ 91.1 µM)	Cc1nc(F)c([N+](=O)[O-])n1C	–	–	Not detectable
0.4 (≈ 2.34 µM)	Cc1ncc([N+](=O)[O-])n1CCO [METRONIDAZOLE]	–	–	–
